Active and inactive are the calls of the source.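 Rule for the calls: active = compounds raising caspase signal with a fitted AC50 no higher than the top valid dose tested; inconclusive = flat fit at partial mid-level activity, or unreliable fit; inactive = the rest.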

One assay concerns MEF Flag-A1-IRES-BIM, caspase-Glo luminescence, 3 h. Put plainly: apoptosis induction, Flag-A1-IRES-BIM fibroblasts – cell-based, alternate A1 construct, Caspase-Glo luminescence, dry powder, A1 inhibitor project, dose response (AID 488891).
Settings: not given
An outline of the steps:
(§1)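 Assay system: mouse embryonic fibroblasts primed with Flag-A1-IRES-BIM construct; Amount: 2500 cells/well; Doses: compound dose-response series, pin-transferred on day 2; Timing: 3 h compound exposure at 37 °C, then 1 h CaspaseGlo; Technique: luminescence with CaspaseGlo reagent; Measure: caspase activation.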
Regarding `O=C(Oc1cccc(/C=N/Nc2nc(Nc3ccccc3)nc(N3CCOCC3)n2)c1)c1ccco1`, the AC50 (in general, the midpoint of the concentration-response curve, whichever way the signal moves) was 8.01 µM.

In the case of `Cc1c(C=O)c(C=O)c(C)n1Cc1ccccc1`, the AC50 was 12.9 µM.

Consider `COc1cc(CN2CCN(c3cc(C)ccc3C)CC2)ccc1O`, for which the AC50 is 7.24 µM.

In the case of `CC(=O)N[C@H]1[C@H](O[C@H]2CC[C@@]3(C)C(CC[C@]4(C)C3CC=C3[C@@H]5CC(C)(C)CC[C@]5(C(=O)OC5OCC(O)C(O)C5O)C(O)C[C@]34C)C2(C)C)O[C@H](COC2OCC(O)C(OC3OCC(O)C(O)C3O)C2O)[C@@H](O[C@@H]2O[C@@H](C)[C@H](O)[C@@H](O)[C@H]2O[C@@H]2O[C@@H](C)[C@H](O)[C@@H](O)[C@H]2O)[C@@H]1O` (stereo not given in full), the AC50 is 7.88 µM.

Turning to `COc1ccc(N(C(=O)CCl)C(C(=O)NCCc2ccccc2)c2cccs2)cc1Cl` (stereo not given), the AC50 was 9.36 µM.

Turning to `Nc1nc(F)nc2c1ncn2[C@@H]1O[C@H](CO)[C@@H](O)[C@H]1O`, the AC50 is 1.5 µM.

Turning to `CCSc1nnc(NC(=O)c2nc(S(=O)(=O)Cc3ccc(F)cc3)ncc2Cl)s1`, the AC50 is 13.1 µM.

Turning to `CCOC(=O)CSC1=N/C(=C/c2ccc(-n3cncn3)cc2)C(=O)N1C(C)=O`, the AC50 was 11.1 µM.

`Cc1cccc(CS(=O)(=O)c2ncc(Cl)c(C(=O)Nc3nnc(C(C)C)s3)n2)c1`: the AC50 was 12 µM.

For the compound `COc1cccc(C(=O)C(C#N)=C(SC)SC)c1`, the AC50 is 1.64 µM.

For `Cc1c(CCOC(=O)c2ccc(N3CCOCC3)c([N+](=O)[O-])c2)sc[n+]1CC#N`, the AC50 is 14.2 µM.

As to `Cn1c(=NC(=O)CCl)sc2ccccc21`, the AC50 is 3.46 µM.

Regarding `Cc1ccc(Sc2c([N+](=O)[O-])c(=O)n(C)c3ccccc23)cc1`, the AC50 is 13.4 µM.

On to `CC(C)(C)n1nc(-c2ccc(Cl)cc2)c2c(N)ncnc21`, for which the AC50 is > 150 µM (inactive).

In the case of `Cc1cccc(NC(=O)/C(C#N)=C/c2cn(CC(=O)NCc3ccco3)c3ccccc23)c1`, the AC50 was 3.76 µM.

Regarding `CCc1cc2c(=O)c(-c3cnn(-c4ccccc4)c3)c(C)oc2cc1OCC(=O)Nc1cccc(C)c1`, the concentration at half-maximal activity (AC50) is 5.29 µM.

With `Cc1ccc(CS(=O)(=O)c2ncc(Cl)c(C(=O)Nc3nnc(C(C)C)s3)n2)cc1`, the concentration at half-maximal activity (AC50) was 5.49 µM.

For the compound `C/C1=C/C(=O)O[C@@H]2C[C@@H](CC[C@H](C)/C=C\CC1)O[C@@](O)(C1CSC(=O)N1)C2` (stereo not given in full), the AC50 is 0.607 µM.

On to `C=C1[C@@H](C)[C@H]2[C@H](Cc3ccccc3)NC(=O)[C@]23OC(=O)/C=C\[C@H](O)CCC[C@@H](C)C/C=C/[C@H]3[C@@H]1O`, for which the AC50 was 6.46 µM.

As for `O=C(CCl)N=c1sccn1Cc1ccccc1Cl`, the AC50 was 1.28 µM.

In the case of `Cc1cc(C(=O)CCl)c(C)n1CCc1ccc(Cl)cc1`, the AC50 was 9 µM.

`CCc1nnc(NC(=O)c2nc(S(=O)(=O)Cc3ccccc3)ncc2Cl)s1`: the AC50 was 11.6 µM.

System in a further assay: not listed separately
The description is as above. The following applies: MEF Flag-A1-IRES-BIM, caspase-Glo luminescence, 3 h; at 150 µM (top of the series). In a few lines: as §1
For the compound `CC(=O)OC(C)(C)/C=C/C(=O)[C@](C)(O)C1[C@H](O)C[C@@]2(C)C3CC=C4C(C[C@H](O)C(=O)C4(C)C)[C@]3(C)C(=O)C[C@]12C` (stereo not given in full), the caspase activation was 3.76% (inactive).

Turning to `C=C1[C@@H](C)[C@H]2[C@H](Cc3ccccc3)NC(=O)[C@]23[C@H](OC(C)=O)/C=C/[C@](C)(O)C(=O)[C@@H](C)C/C=C/[C@H]3[C@@H]1O`, the caspase activation was 1.11% (inactive).

For the compound `COc1cc(/C=C(/C#N)c2nc3ccccc3[nH]2)ccc1OCC(=O)Nc1ccccc1C(C)C`, the caspase activation is 0.299% (inactive).

The values are drawn from PubChem BioAssay AID488891 (Broad Institute, 2010).
